“Also recorded” adds a separate entry of the source.

Series [1] relates to mouse DRG neurons. Nature of the series: NfL release in response to rotenone. In kind it is cell-based. To be noted: 25 μM rotenone. Put shortly:
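Culture supernatants from mouse DRG neurons exposed to 25 µM rotenone, either continuously sampled over time or as 1- or 3-h pulses with collection at 48 h. Neurofilament light measured by NF-Light ELISA per the kit instructions.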

In another series the target is T1, CD38 (Homo sapiens, UniProt P28907).
T1 sequence (P28907 1-300): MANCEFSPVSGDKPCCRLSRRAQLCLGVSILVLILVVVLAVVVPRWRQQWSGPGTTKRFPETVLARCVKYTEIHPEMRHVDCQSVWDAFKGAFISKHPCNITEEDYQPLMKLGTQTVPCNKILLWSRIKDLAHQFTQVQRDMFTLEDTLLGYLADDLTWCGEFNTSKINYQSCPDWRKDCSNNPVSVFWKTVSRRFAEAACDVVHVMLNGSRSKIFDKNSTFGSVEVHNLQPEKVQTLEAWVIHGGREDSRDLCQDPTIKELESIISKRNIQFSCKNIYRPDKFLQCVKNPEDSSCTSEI
Nature of the series: Biochemical selectivity panel.

For series [2], the system named is mouse DRG neurons. Nature of the series: Rotenone-induced axonal degeneration. Format: cell-based. In outline: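 Mouse DRG cultures at 6–7 DIV received 25 µM rotenone, either continuously or as 1- or 3-h pulses removed by gentle 3× rinsing. Test compound at 30 µM was given either as 2-h pretreatment or immediately after rotenone removal. Axonal fragmentation scored 48 h after rotenone onset; n = 4.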

Series [3] concerns mouse DRG neurons. Nature of the series: Video time-lapse analysis of individual axonal blebs after rotenone pulse. Format: cell-based. In outline:
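Mouse DRG cultures given a 3-h pulse of 25 µM rotenone, rinsed, ± 30 µM test compound, then imaged brightfield every 15 min at 20X for 48 h. A blinded observer identified blebs at 3 h, tracked them back to confirm origin from healthy axons, then forward until fragmentation, resolution or end. Data analysed by Kaplan-Meier, with percentages taken at 48 h.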

The subject of a further series is mouse DRG axons. Nature of the series: Mitochondrial membrane potential by TMRM fluorescence. Format: cell-based. In outline: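 Mitochondrial membrane potential in mouse DRG axons read live as TMRM fluorescence; cells were then rinsed, fixed in 1% paraformaldehyde and immunostained for βIII-tubulin. Axotomy arm: 10 µM test compound. Rotenone arm: 3-h pulse of 25 µM rotenone, rinsed 3×, 30 µM test compound immediately afterward, imaged 48 h after rotenone onset; n = 4.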

The test system of series [4] is mouse DRG neurons. The series is described as follows: Axonal cADPR after 3-h rotenone pulse. Format: cell-based. To be noted: 3 h 25 μM rotenone, rinse, then 4 h compound. Put shortly:
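Mouse DRG cultures given a 3-h pulse of 25 µM rotenone, rinsed, then test compound added. Axonal metabolites extracted on ice: cell bodies removed, 50% MeOH, chloroform partition, lyophilization. cADPR measured by SPE-LC-MS/MS with 2-chloroadenosine internal standard against synthetic standard curves; reported as ng/100,000 cells.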

Series [5] relates to axotomized mouse DRG neurons. Nature of the series: Axon degeneration. In kind it is cell-based. To be noted: for axonal protection after axotomy: WT mouse DRG, 16 h post-axotomy. Put shortly: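 Mouse DRG from E13.5 C57BL/6J embryos, trypsin/EDTA-dissociated (37°C, 30 min), spotted at 5,000 cells/well on poly-D-lysine/laminin; assay at 6–7 DIV. Test compound diluted from 10 mM DMSO stock (final DMSO 0.3%), pretreated 2 h unless added after injury (e.g. 30 µM at set times). Axons cut manually with micro-surgical blade and scored for fragmentation 16 h post-axotomy.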

The subject of series [6] is axotomized mouse dorsal root ganglia (DRG) axons. The series is described as follows: Axonal metabolites. In kind it is cell-based. To be noted: axonal lysates after axotomy, dose dependent. Put shortly: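 Mouse E13.5 DRG neurons spotted at 100,000 cells/well; test compound present at graded concentrations; all axons severed around the soma cluster at DIV6. After 4 h, cell bodies removed on ice; axons extracted in 50% MeOH with chloroform partition, then lyophilized. cADPR and NAD+ quantified by online SPE-LC-MS/MS with 2-chloroadenosine internal standard against synthetic standard curves. Reported as ng/100,000 cells; n = 3/condition.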

Series [7] deals with human iPSC-derived motor neurons. Nature of the series: Axon fragmentation after axotomy in human motor neurons. In kind it is cell-based. Put shortly: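 Human iPSC-derived motor neurons spotted at 10,000 cells/well on poly-D-lysine/laminin in Complete Maintenance Medium + 5 µM DAPT; assay at 14 DIV. Test compound diluted from 10 mM DMSO stock (final DMSO 0.3%), pretreated 2 h before injury. Axons cut manually with micro-surgical blade and examined for fragmentation 16 h post-axotomy.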

The target in series [8] is T2, constitutively active SAM-TIR protein of human SARM1 (Homo sapiens, UniProt Q6SZW1).
T2 sequence (Q6SZW1 409-700): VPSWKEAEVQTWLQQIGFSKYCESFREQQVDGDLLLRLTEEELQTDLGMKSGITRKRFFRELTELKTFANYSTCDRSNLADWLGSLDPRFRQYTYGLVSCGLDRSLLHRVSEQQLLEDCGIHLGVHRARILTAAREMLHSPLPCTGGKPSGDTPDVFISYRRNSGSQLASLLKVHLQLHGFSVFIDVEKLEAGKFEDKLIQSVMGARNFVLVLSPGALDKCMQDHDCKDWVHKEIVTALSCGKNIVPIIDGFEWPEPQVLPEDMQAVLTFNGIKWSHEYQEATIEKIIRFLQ
Nature of the series: SAM-TIR NADase assay. In kind it is biochemical.

Another series has as its system mouse DRG somas. Nature of the series: Neuronal cell death after rotenone pulse. In kind it is cell-based. To be noted: WT DRG, 25 µM rotenone, 48 h. Put shortly:
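Live mouse DRG cultures exposed to 25 µM rotenone for 48 h, then stained 20 min with 0.25 µM Cytotox Green (dead cells) and 1 µM Cytolight red. Imaged by IncuCyte at 20X, 9 fields/well; bright-field gave total cell counts and green fluorescence gave dead somas.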

[9] abbreviates: 30 μM added after 3-h pulse of 25 μM rotenone.

In the case of `Ic1cccc2cnccc12` [DSRM-3716, 5-iodoisoquinoline], the “NfL release into culture supernatant in response to rotenone” value with mouse DRG neurons [1] is recorded as “can be prevented”. For the same molecule, at CD38, the “inhibitory activity against CD38” value was “no inhibitory activity”. The “protection from rotenone-induced axonal degeneration (pretreatment)” value with mouse DRG neurons [2] (25 μM rotenone, 48 h, 30 μM compound) was “prevented axonal degeneration to the same extent as protection observed in SARM1^−/− neurons; also recorded: robust protection”. In the series on mouse DRG neurons [2] (3-h pulse 25 μM rotenone, 30 μM compound immediately after removal, 48 h), the “protection from fragmentation, compound added after rotenone pulse” value is recorded as “protected axons from fragmentation”. Besides, in the series with mouse DRG neurons [3] (setting [9]), the “axonal blebs induced by rotenone that fragmented (transected)” value turned out to be 10% and the “axonal blebs induced by rotenone that remained” value worked out at 30%. The “TMRM fluorescence (mitochondrial viability) after axotomy” value in the series on mouse DRG axons (10 μM, axotomy) is recorded as “preserved TMRM fluorescence; also recorded: maintained viable functional mitochondria”. Also, the “mitochondrial function by TMRM after rotenone pulse” value with mouse DRG axons (3-h pulse 25 μM rotenone, 30 μM compound after removal, 48 h) was “preserved mitochondrial function”. Further, the “axonal levels of cADPR after rotenone pulse” value in the series with mouse DRG neurons [4] is given as “reduced axonal levels of cADPR”. Further, the “additional axonal protection in SARM1−/− neurons” value in [5] (SARM1−/− DRG, 30 µM, axotomy) is given as “did not provide benefit beyond the robust protection observed with SARM1 genetic loss of function”. In addition, the “axonal protection after axotomy” value in series [5] is listed as “protected axons”. For the same molecule, the “axonal protection, inhibitor added after injury” value in [5] (added 5 h post-axotomy) is on record as “robustly protected”. The “preservation of NAD+ after axotomy” value in [6] is “substantial preservation of NAD^+”. Besides, the “protection from fragmentation after axotomy” value in [7] was “dose-dependent protection”.
For `Oc1cccc2cnccc12` [compound 3, 5-hydroxyisoquinoline], in series [8], the IC50 (commonly the concentration needed to halve the response being measured) came to 2600 nM.
For the molecule `O=C(c1cc(Cc2n[nH]c(=O)c3ccccc23)ccc1F)N1CCN(C(=O)C2CC2)CC1` [olaparib, reference compound], the “axonal protection after axotomy” value in [5] is recorded as “no protection of injured axons”.
Consider `C=C(C)[C@H]1Cc2c(ccc3c2O[C@@H]2COc4cc(OC)c(OC)cc4[C@@H]2C3=O)O1` [rotenone, reference compound], for which the “neuronal cell death (dead somas) caused by rotenone” value with mouse DRG somas is “approximately 60%”. Also, the “axonal degeneration after rotenone pulse” value in the series on mouse DRG neurons [2] (25 μM rotenone removed after 1 h, examined at 48 h) is given as ~ 70%. Also, the “blebs transected after rotenone removal” value in the series on mouse DRG neurons [3] (3-h pulse 25 μM rotenone, by 18 h) was 95%. Besides, in the series with mouse DRG neurons [3] (3-h pulse 25 μM rotenone, by 48 h), the “blebs fragmented after rotenone removal” value turned out to be 100%.

Source of the values: publication PMC8179325 (Cell reports, 2021).
